Measured values from article PMC10126818 (RSC Advances, 2023).
“Also recorded” adds a separate entry of the source. Where no end group is shown, it is not given here.

System: A549 cells
Assay: Cytotoxicity assay
Assay type: cell-based, human
Method in brief: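 A549 cells (ATCC) seeded in 96-well plates at 5 × 10^3 cells per mL, grown 24 h. Medium replaced with matched concentrations (up to 160 μg mL−1) of free drug or peptide-nanocage-encapsulated drug (pH 8.09). Nanocages were made by emulsifying drug in chloroform into 1 mM peptide/PBS pH 7.4. After 24 h, CCK-8 added for 3 h; OD 450 nm read. Viability = (ODtest − ODblank)/(ODcontrol − ODblank) × 100%.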

| Compound | cell survival rate (160 μg mL^−1, 24 h culture, CCK-8, OD 450 nm) | cytotoxicity (in words) (24 h culture, CCK-8) |
| --- | --- | --- |
| CC(=O)O[C@H]1C(=O)[C@@]2(C)[C@H]([C@H](OC(=O)c3ccccc3)[C@]3(O)C[C@H](OC(=O)[C@H](O)[C@@H](NC(=O)c4ccccc4)c4ccccc4)C(C)=C1C3(C)C)[C@]1(OC(C)=O)CO[C@@H]1C[C@@H]2O [PTX, Paclitaxel, reference compound] | approximately 60% |  |
| GNNQQNYPKKPGNNQQNY [GSLP, GNNQQNY-PKKP-GNNQQNY] |  | not concentration-dependent toxic; also recorded: do not exhibit cytotoxicity |
